Assay outcomes: PubChem BioAssay, several laboratories
Most compounds without a hit are left out; they make up all but 12% or so of the library.
ABCG2 inh: ABCG2 efflux pump inhibitors, primary screen, multiplex with ABCB1, IgMXP3 cells, flow cytometry. JC-1 efflux. inhibition, % at 6.6 µM. Broad substrate specificity ATP-binding cassette transporter ABCG2 (Homo sapiens), Q9UNQ0. AID 1325, 2008. actives 0.1% (n = 190,000);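 active = inhibition above 80%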;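 note: 0% = DMSO and 100% = nicardipine control wells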
Target sequence (Q9UNQ0 whole entry, looked up): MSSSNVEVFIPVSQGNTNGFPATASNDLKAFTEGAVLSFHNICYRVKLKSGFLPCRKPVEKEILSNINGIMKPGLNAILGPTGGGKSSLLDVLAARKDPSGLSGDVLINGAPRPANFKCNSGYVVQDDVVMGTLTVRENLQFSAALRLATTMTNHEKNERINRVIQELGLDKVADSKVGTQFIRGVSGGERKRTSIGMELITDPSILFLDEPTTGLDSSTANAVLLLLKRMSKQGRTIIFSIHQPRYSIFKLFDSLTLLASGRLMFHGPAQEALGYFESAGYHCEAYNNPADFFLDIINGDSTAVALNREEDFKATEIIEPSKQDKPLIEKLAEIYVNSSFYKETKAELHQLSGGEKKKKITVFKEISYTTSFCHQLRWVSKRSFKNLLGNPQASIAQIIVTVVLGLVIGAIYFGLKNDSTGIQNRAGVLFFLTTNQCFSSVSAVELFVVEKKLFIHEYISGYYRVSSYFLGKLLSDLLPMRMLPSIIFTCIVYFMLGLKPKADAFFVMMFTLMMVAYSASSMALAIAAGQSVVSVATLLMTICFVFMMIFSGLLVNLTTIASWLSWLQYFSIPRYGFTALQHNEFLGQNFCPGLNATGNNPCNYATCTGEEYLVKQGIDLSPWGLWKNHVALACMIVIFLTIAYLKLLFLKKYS
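test system = two drug-resistant human cell lines, ABCG2 and ABCB1 | amount = 3 million cells/mL final, two lines in 1:1 ratio | reagent = JC-1 transporter substrate | doses = one concentration, 6.6 µM final | incubation = 10 min at 25 °C | signal = flow cytometric JC-1 green MFI at 530 nm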
Lmaj promast: Leishmania major promastigote growth inhibition, primary screen. Leishmania major promastigotes, resazurin fluorescence viability. actives 9% (n = 200,000). inhibition, % at 10 µM; in the data active = inhibition above about 50%;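 note: promastigotes grown with compound for 44 hours at 28 °C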
ABCB1 inh: ABCB1 efflux pump inhibitors, primary screen, cell-based, multiplex, flow cytometry, ABCG2 counter-screen. inhibition, % at 6.6 µM. CCRF-Adr cells, JC-1 efflux. actives 0.067% (n = 190,000). AID 1326, 2008; in the data active = inhibition above about 40%;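 note: 0% = vehicle and 100% = reference inhibitor; higher value means more JC-1 retained so stronger ABCB1 efflux block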
RAM network inh: inhibitors of the yeast RAM network, primary screen, dse1pr::URA3 reporter, 5-FOA selection. AID 868, 2007. inhibition, % at 50 µM. S. cerevisiae dse1pr::URA3 reporter, 5-FOA growth OD615, 2 d; analog-sensitive cbk1-as2 kinase mutant strain. actives 1.8% (n = 190,000);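 active = inhibition above a set limit, 3 SD over mean compound inhibition, cut at about 8.4% in these data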;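 note: 0% = DMSO-only wells with no growth and 100% = 10 µM 1-NA-PP1 full growth; inhibition rescues growth on 5-FOA so higher OD means more RAM inhibition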
WT yeast gro inh: growth inhibition of WT strain, primary screen, mitochondrial fusion inhibitor project, WT and mutant strains, chemical genetic | mitochondrial fusion phenotypic screen | inhibition, % at 10 µM | actives 2.1% (n = 190,000) | AID 1362, 2008; in the data active = inhibition above about 58%; tested in S. cerevisiae
The depositor's hits bear a star; . = no result given.

SMILES	ABCG2 inh	Lmaj promast	ABCB1 inh	RAM network inh	WT yeast gro inh
Cc1cc(C)c(Cn2cnc(-c3ccc([N+](=O)[O-])cc3)c2)c(C)c1	2.4	0.6	0.6	3.4	60.1*
COc1ccccc1CNC(=O)c1cn(C)c2ccc(S(=O)(=O)N3CCCC3)cc2c1=O	-0.8	9.8	-0.3	5.2	0.8
COc1ccc(CCNC(=O)COC(=O)COc2ccc(C#N)cc2)cc1	1.0	-1.8	0.1	0.8	-8.5
CCCC(=O)C1=C(N2CCCCC2)CC(C)(C)C(C(=O)OC)C1=O (centres undefined)	1.5	-5.3	0.5	-0.1	-13.8
Cc1nc2ccccc2n1/N=C/c1ccc([N+](=O)[O-])s1	31.3	100.4*	0.6	0.1	80.2*
CC(C)N(C(=O)c1sc2cc([N+](=O)[O-])ccc2c1Cl)C(C)C	2.0	97.2*	0.2	3.6	0.1
CCOc1ccc(-c2[nH]nc3c2C(c2ccc4c(c2)OCO4)C(C#N)=C(N)O3)cc1OC (centres undefined)	4.0	50.5*	0.3	5.2	23.9
CN(C)c1ccc(/C=C/c2cc[n+](C)cc2)cc1	3.0	99.0*	2.1	0.8	-1.6
CCn1cc(C(=O)Nc2ccccc2)c(=O)c2ccc(C)nc21	2.5	-3.2	0.7	1.0	-14.6
O=C(OCC(=O)c1c[nH]c2ccccc12)C1=COCCO1	6.0	-8.8	0.6	1.1	-3.8
O=S(=O)(Cc1ccccc1)N1CCCC1	0.5	-1.5	0.3	1.6	8.9
OCC1(CCOc2ccccc2)CCN(Cc2cccn2-c2ncccn2)CC1	4.2	29.9	1.6	2.2	-9.2
Cc1nn(Cc2ccccc2Cl)c(C)c1NC(=O)CCCn1nc([N+](=O)[O-])c(Cl)c1C	21.9	12.1	6.1	4.8	-5.9
O=C(NCCN1CCOCC1)c1ccc(=O)oc1	0.2	-0.5	0.2	1.1	61.9*
O=C(OCc1cccc2ccccc12)C1CC(=O)N(c2ccccc2)C1 (centres undefined)	4.4	-2.5	1.2	11.0*	-24.9
CN=C(Nc1ccc(Br)cc1)SC1CC(=O)N(c2ccc(OC)cc2)C1=O (centres undefined)	3.6	0.0	0.1	3.6	48.0
O=C(NCCCn1ccnc1)/C(=C\c1cccs1)NC(=O)c1ccco1	10.1	55.9*	0.4	1.7	-15.6
CC(=O)N(CCC(Cc1ccccc1)c1ccc2c(c1)OCO2)Cc1ccccc1F (centres undefined)	17.6	8.7	4.7	2.5	77.8*
Clc1ccc(-c2nc3cnccn3c2NC2CCCC2)cc1	6.9	6.6	1.1	2.0	68.1*
COc1cccc(C2C(C(=O)Nc3cccnc3)=C(C)Nc3nnnn32)c1OC (centres undefined)	-0.6	5.1	0.4	1.6	-17.9
CN(Cc1ccccc1)c1nc2c(c(=O)[nH]c(=O)n2C)n1CCCc1ccccc1	4.7	53.6*	1.9	7.0	48.4
COc1cc2c(cc1NC(=S)Nc1cccc(C(F)(F)F)c1)oc1ccccc12	-11.5	7.0	-1.8	1.4	64.0*
CCOC(=O)c1c(NC(=O)CSc2nnc(-c3ccncc3)n2Cc2ccco2)sc(C)c1C	.	56.5*	.	2.6	31.1
COc1ccc(-c2cc(C(F)F)n3ncc(C(=O)N4CCN(C)CC4)c3n2)cc1	8.3	98.1*	-0.2	0.4	-13.7
O=S(=O)(c1ccc(S(=O)(=O)N2CCN(Cc3ccccc3)CC2)cc1)N1CCOCC1	4.6	-1.5	1.2	0.1	-4.6
SMILES	ABCG2 inh	Lmaj promast	ABCB1 inh	RAM network inh	WT yeast gro inh
Cc1ccc(CN2CC(C(=O)Nc3ccc(F)c([N+](=O)[O-])c3)CC2=O)cc1 (centres undefined)	4.7	29.5	0.5	1.5	-4.3
COCCN(C(=O)Cc1cccs1)C(C(=O)NCc1ccc(OC)cc1)c1ccccc1 (centres undefined)	-0.4	2.1	0.7	0.2	98.9*
COc1cc(C(=O)NNC(=O)c2cc(C)[nH]n2)cc(OC)c1OC	0.7	9.7	0.0	1.5	4.8
CCOc1cc(NC(=S)NCCCN2CCOCC2)c(OCC)cc1NC(=O)c1ccc(C)cc1	41.7	21.7	2.4	0.8	13.5
Cc1ccc(NC(=S)N2CCC(N(C)CC3CCCO3)CC2)c(C)c1 (centres undefined)	23.7	90.5*	0.7	0.0	-7.4
CC(c1ccccc1)N1CCN(C(=O)CCl)CC1 (centres undefined)	8.5	76.3*	0.4	-0.4	-1.2
N#Cc1c(-c2ccccc2)nc(-c2ccccc2)nc1N1CCOCC1	3.7	0.4	0.7	3.0	-7.8
Cc1ccc(Nc2c(-c3ccccn3)nc3cc(C)ccn23)cc1	14.3	100.7*	2.8	-0.1	69.4
Cc1cc(/C=C(/C#N)c2nc3ccccc3[nH]2)c(C)n1-c1cc(C(=O)O)cc(C(=O)O)c1	-0.2	-5.0	-0.2	4.6	2.6
O=C(CSc1nnc(Cc2ccccc2)o1)c1cc(F)ccc1F	-0.1	-11.7	-0.4	2.7	4.8
O=C(O)/C(=C\c1cccs1)c1ccccc1	-0.1	-8.8	-0.2	-0.6	0.9
Cc1c(O)ccc2c3c(c(=O)oc12)CCCC3	1.0	-1.9	0.1	0.0	-14.3
C=CCC1(CC=C)CCCN1C(=O)CC1C(=O)NCCN1Cc1cccc(OC)c1OC (centres undefined)	0.4	-3.7	0.5	0.8	18.1
CC(=O)N1c2ccc(Cl)cc2C2C=CCC2C1c1cccc2ccccc12 (centres undefined)	0.3	22.3	0.5	1.7	4.8
CCOc1ccc(C(=O)NNC2CC(=O)N(CCc3ccccc3)C2=O)cc1OC (centres undefined)	39.4	63.2*	6.0	0.7	-1.9
CN=c1scc(C)n1/N=C/c1ccc(O)cc1	0.8	0.4	0.1	3.5	-3.5
Cc1ccccc1OCCSc1nc2ncnc(N)c2[nH]1	0.3	8.1	-0.1	-0.6	-7.4
CCOC(=O)c1[nH]c2ccc(F)cc2c1NC(=O)CN1CCN(C/C=C/c2ccccc2)CC1	6.6	99.4*	9.8	1.3	1.5
O=C(CC1Nc2ccccc2NC1=O)Nc1cc(Cl)cc(Cl)c1 (centres undefined)	0.2	50.7*	-0.2	3.0	0.8
COc1cc(NC(=O)c2ccc(-c3ccc(Br)cc3)o2)ccc1NC(=O)C(C)C	-0.2	2.1	0.3	6.2	-11.2
O=C(c1cc(-c2ccccn2)nc2c(Cl)cccc12)N1CCN(S(=O)(=O)c2ccccc2)CC1	-3.1	80.7*	-0.1	0.9	2.0
COC(=O)C1=C(CSc2nc3ccccc3o2)NC(=O)NC1c1cc(C)ccc1C (centres undefined)	24.8	21.6	4.1	3.7	75.4*
COc1ccc(-c2noc(CSc3nc4ccccc4c(=O)n3-c3ccccc3)n2)cc1OC	4.1	23.6	1.2	2.0	17.0
O=[N+]([O-])c1ccc(N/N=C/c2ccc[nH]2)cc1	13.9	29.5	1.0	8.9*	43.8
O=C(NCC1CCCO1)c1csc(Nc2cccc3ccccc23)n1 (centres undefined)	19.5	15.6	1.3	1.4	25.1
